# Screening data (PubChem)
# An excerpt weighted towards active compounds, which were near 3.6% of everything screened.
# AHR act = human AHR activation; 320,000 compounds, 2.5% hits; AHR-responsive luciferase reporter cells, luminescence; P35869; activation, % at 5 µM; in the data active = activation above about 47%;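 also: 0% = vehicle wells and 100% = reference agonist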
# STAT3 act = increases IL-6 driven STAT3 reporter signal | U3A cells, IL-6 STAT3-luciferase reporter, luminescence; 100% = signal with IL-6 EC80 alone | activation (% of control), % at 5.6 µM | 190,000 compounds, 0.91% hits | AID 871;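 active = activation above the screen-wide mean of compound activation plus 3 SD, cut at about 130% in these data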;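 also: 0% = background luminescence of wells with medium and substrate only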
#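 Material: STAT3-luciferase reporter U3A cells. Controls: IL-6-treated wells, 100% activation. Read-out: % activation versus median of IL-6-stimulated wells. Probe or stimulus: IL-6 stimulus at 33 ng/mL final. Timing: compound 1 h, then IL-6 6 h at 37 °C. Signal: reporter luminescence signal.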
# Hsp70 activator = Hsp70 transcriptional activation, primary screen | HeLa Hsp70 promoter luciferase reporter, luminescence; scaled: vehicle 0, proteasome-inhibitor control 100% | activation, % at 10 µM | 200,000 compounds, 0.04% hits;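 active = activation above the mean across all tested compounds plus 3 SD, cutoff set per campaign, cut at about 5.5% in these data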;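 also: 100% = MG132 at 30 µM as the positive control and 0% = DMSO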
# PERK inhibitor = human PERK inhibition, primary cell-based screen. 220,000 compounds, 0.17% hits. Q9NZJ5. CHO PERK-DD fusion, SEAP luminescence translation reporter. inhibition, % at 5.6 µM;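 active = inhibition above the mean inhibition of all tested compounds plus 3 SD, set separately per screening campaign, cut at about 2.9% in these data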;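 also: PERK kinase domain activated by AP20187 dimerizer at 100 nM; 0% = DMSO with dimerizer and 100% = rapamycin at 8.4 µM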
# Target sequence (Q9NZJ5 whole entry, looked up, the tested form may be a part): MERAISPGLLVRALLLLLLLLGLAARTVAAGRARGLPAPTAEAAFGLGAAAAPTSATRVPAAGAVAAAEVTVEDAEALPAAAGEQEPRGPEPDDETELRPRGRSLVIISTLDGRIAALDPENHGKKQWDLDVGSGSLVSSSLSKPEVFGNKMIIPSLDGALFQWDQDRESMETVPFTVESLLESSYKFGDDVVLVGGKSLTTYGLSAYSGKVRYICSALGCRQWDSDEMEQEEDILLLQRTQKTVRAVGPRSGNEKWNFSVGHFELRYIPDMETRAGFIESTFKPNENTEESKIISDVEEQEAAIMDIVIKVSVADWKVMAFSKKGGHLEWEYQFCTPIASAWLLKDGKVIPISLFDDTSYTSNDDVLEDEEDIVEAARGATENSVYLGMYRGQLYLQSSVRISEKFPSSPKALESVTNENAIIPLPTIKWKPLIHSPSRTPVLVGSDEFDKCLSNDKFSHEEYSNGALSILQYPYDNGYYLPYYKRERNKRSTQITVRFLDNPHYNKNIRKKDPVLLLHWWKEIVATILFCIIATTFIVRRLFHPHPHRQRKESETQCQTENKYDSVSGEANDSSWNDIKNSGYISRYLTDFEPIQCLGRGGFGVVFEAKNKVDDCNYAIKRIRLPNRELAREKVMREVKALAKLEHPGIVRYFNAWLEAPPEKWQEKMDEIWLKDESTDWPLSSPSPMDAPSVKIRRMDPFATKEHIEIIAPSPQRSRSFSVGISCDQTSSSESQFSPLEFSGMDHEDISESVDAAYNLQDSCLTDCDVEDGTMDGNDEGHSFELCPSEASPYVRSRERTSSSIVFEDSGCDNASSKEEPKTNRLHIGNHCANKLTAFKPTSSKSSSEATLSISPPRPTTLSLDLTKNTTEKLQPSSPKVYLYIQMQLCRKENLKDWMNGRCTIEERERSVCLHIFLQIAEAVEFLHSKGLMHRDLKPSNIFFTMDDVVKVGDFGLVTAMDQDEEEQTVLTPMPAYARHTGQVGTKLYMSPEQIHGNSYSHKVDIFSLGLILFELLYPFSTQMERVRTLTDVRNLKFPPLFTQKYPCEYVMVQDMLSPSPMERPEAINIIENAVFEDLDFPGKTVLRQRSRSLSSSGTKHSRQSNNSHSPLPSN
# PolyA inh = inhibitors of polyadenylation in S. cerevisiae; S. cerevisiae SKY197-pL101 polyadenylation reporter, beta-gal luminescence; efflux-impaired pdr1/pdr3 knockout yeast; score 100 = 6 SD above DMSO; activity score, % at 12 µM; 300,000 compounds, 0.02% hits; AID 1875;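 active = lowest replicate activity score at least 50, where 100 means six control SD above control mean; inconclusive = lowest score under 50 but half or more replicates reach 50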;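 also: yeast exposed to compound for 9 h at 30 °C; higher score means more reporter readthrough which indicates perturbed polyadenylation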
# HSF1 inhib = HSF1 inhibition | NIH3T3-HGL HSE-luciferase, MG132-induced, luminescence 8 h; active compounds read low | activity change, negative = inhibition, % at 7.5 µM (by protocol) | 300,000 compounds, 0.77% hits | AID 2098;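 active = more than half of replicate wells show activity change below -50%, luminescence cut by over half; inconclusive = some wells, but at most half, below -50%; inactive = no replicate well below -50%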;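 also: luciferase reports HSF-1 transcriptional activity via heat shock element; 0% = median of DMSO wells and -100% = zero luminescence signal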
# * marks the source's active call; other numbers are inactive results; ? = inconclusive; / = not tested or not shown; ! = not confirmed by another sample.
SMILES,AHR act,STAT3 act,Hsp70 activator,PERK inhibitor,PolyA inh,HSF1 inhib
CCOc1ccccc1NC(=O)Cn1[nH]c(=O)c2ccccc2c1=O,64*,84,0,0,12,6
COc1cc(C(=O)NCc2nnc(SCC(=O)Nc3cc(C)cc(C)c3)o2)cc(OC)c1OC,2,102,0,0,6,-56*
COc1ccc(OC)c(Cc2nnc(CCC(=O)NCc3ccc(C)s3)o2)c1,2,97,0,3.3*,-18,0
Cc1ccc(-c2cc(-c3ccco3)c3c(N)c(C(=O)NN)oc3n2)cc1,42,/,/,0,-1,0
COc1ccccc1N1C(=O)S/C(=C\c2cccs2)C1=O,78*,/,/,/,-14,17
CCOC(=O)Cc1csc(NC(=O)NC2(C(F)(F)F)Oc3ccc(Cl)cc3O2)n1 (configuration not stated),0,94,0,0,3,20
CCc1ccccc1N(CC(=O)NC1CCCCC1)C(=O)CNC(=O)c1ccco1,2,/,/,/,7,-1
OC(COc1c(F)cc(Br)cc1F)CN1CCN(c2ccc(F)cc2)CC1 (configuration not stated),-2,107,0,1,-13,-87*
Oc1ccc(Cl)cc1C=Nc1ccc2c3c(cccc13)CC2,49*,99,0,0,-10,3
O=C(Nc1ccc(Cl)cc1)Nc1ccc2c(c1)OCO2,59*,/,/,/,7,17
Clc1cccc(C2Nc3cccc4cccc(c34)N2)c1Cl,59*,/,/,/,-8,3
Cc1nnc(C)n1N1C(=O)c2cccc3cccc(c23)C1=O,0,98,0,0,19,-5
Cc1ccc(NS(=O)(=O)c2cc(Br)cnc2N)cc1C,3,/,/,/,-5,20
Cc1cc(C(=O)NN=C(CCC(=O)O)c2cccs2)c(C)o1,15,/,/,/,/,/
O=C(NC1=NCCS1)C1COc2ccccc2O1 (configuration not stated),0,14,-1,1,1,-51*
NC(=O)c1cc(S(=O)(=O)NCCc2ccc(S(N)(=O)=O)cc2)cs1,0,/,/,/,-10,-2
COc1ccc(Nc2nc(Nc3ccc(OC)cc3)nc(-n3[nH]c(=O)c(C)c3C)n2)cc1,21,92,0,-1,-2,-63*
C=CCOc1ccc(/C=N/Nc2ccccn2)cc1OC,55*,88,0,0,-12,29
CCOC(=O)N1CCC(NC(=O)CN2C(=O)CSc3ncccc32)CC1,1,100,0,2,-7,2
CC(C)CNS(=O)(=O)c1ccc(CCC(=O)N2CCCC2)cc1,-1,95,0,1,-13,-4
CCCCNC1=CC(=O)C(=O)c2ccccc21,53*,102,0,1,-5,2
CC(=O)N(c1cccc(C(F)(F)F)c1)c1nc(/C=C/C(=O)O)cs1,73*,/,/,1,-8,10
Cc1ccc(S(=O)(=O)N2CCOCC2)cc1N/N=C(\C#N)c1nc2ccccc2[nH]1,59*,85,-1,-1,-8,7
CC(/C=C/c1ccc2c(c1)OCO2)=N/NC(=O)c1ccncc1,24,/,/,1,14,-71*
CN1CCN(CC#Cc2ccccc2)CC1CCO (configuration not stated),2,/,/,/,-12,3
SMILES,AHR act,STAT3 act,Hsp70 activator,PERK inhibitor,PolyA inh,HSF1 inhib
CC(=O)c1c(C(C)=O)c(C)n(-c2nc(-c3ccc(Br)cc3)c(C)s2)c1C,56*,100,0,0,-2,-6
Cc1ccc(Nc2cc(C)c3c(O)cccc3n2)cc1C,30,/,/,0,-1,-56*
Cc1nc(NC(=O)COc2ccccc2)sc1C(=O)Nc1ccccc1,66*,105,0,0,1,-6
O=C(CSc1ccc2ccccc2n1)NCc1ccc2c(c1)OCO2,64*,104,0,0,-2,0
COc1cccc(NC(=O)c2ccccc2NC(=O)c2ccncc2)c1,55*,/,/,/,/,/
O=C(Nc1ccccc1)Nc1ccc(Br)c(Cl)c1,67*,105,0,1,29,-14
O=C(CCc1nc2sc3c(c2c(=O)[nH]1)CCCC3)N1CCN(c2ccccc2)CC1,4,/,/,/,-8,-3
Cc1[nH]c2ccccc2c1/C=N/n1cnnc1,20,105,0,2,-12,-5
CCOCCCNC(=O)C1c2ccccc2C(=O)N2CCc3ccccc3C12 (configuration not stated),76*,108,0,-2,1,-45
FC(F)(F)c1cc(-c2ccco2)nc(N2CCN(Cc3ccccc3)CC2)n1,-1,102,0,1,-8,2
Cc1ccc(S(=O)(=O)NCCCN2CCOCC2)cc1C,-1,97,0,1,-12,-6
C=CCn1c(-c2cccs2)nc2nc3ccccc3nc21,70*,125,0,0,-6,-3
Cc1c(CCC(=O)NC2CC2)c(=O)oc2c(C)c(O)ccc12,-3,/,/,/,-7,0
COc1cc(/C=C(\C#N)C(=O)N2CCOCC2)ccc1OCc1ccccc1,0,84,0,1,-4,15
CC(=O)c1cc2c(cc1NC(=O)c1ccc(C)cc1)OCCO2,37,/,/,/,-3,6
CC(C)Oc1ccc(CNC(=S)N/N=C/c2ccc([N+](=O)[O-])cc2)cc1,1,99,0,0,-22,-67*
CC(=O)c1c(C)[nH]c(C(=O)Nc2cc(F)ccc2C)c1C,58*,/,/,/,-3,-3
Cc1cccc(-c2nc(Nc3ccc(N4CCOCC4)cc3)c3ccccc3n2)c1,56*,88,0,-1,-4,4
Cc1cc(C)c2c(c1)/C(=N/NS(=O)(=O)c1ccc(Br)cc1)CCC2,11,104,0,0,9,-54*
O=C(NCC(=O)N1CCN(c2ccccc2)CC1)c1ccco1,-2,/,/,/,-1,-4
O=C1c2ccccc2C(=O)c2cc(S(=O)(=O)Nc3ccccc3)ccc21,7,101,0,1,-35,-2
COc1ccc(-n2nc(C(=O)NCC(=O)NCCN(C)C)c3ccccc3c2=O)cc1,0,/,/,/,7,1
Cc1ccsc1C1NC(=O)c2ccccc2N1 (configuration not stated),17,94,0,1,-5,11
Cc1nc(N[C@@H](Cc2c[nH]c3ccccc23)C(=O)O)c2oc3ccccc3c2n1,34,150*,0,-1,/,/
